Results of several laboratories.
Each line is one published result; the experiments were not run side by side.
Target: Dual specificity tyrosine-phosphorylation-regulated kinase 1B (DYRK1B, Homo sapiens, UniProt Q9Y463)

Compound | assay | conditions | measurement | result
CCC(=N\O)/C(C)=C/c1ccc(F)cc1 | cell-free assay, competition with immobilised ligand | 1 µM | remaining binding | 57%
COc1cc2ncnc(Nc3ccc(Oc4ccccc4)cc3C)c2cc1OC | enzyme activity, inhibitor | 1 µM | inhibition | 0%
Cc1sc(C(=O)NC2COC2)cc1-n1cc(NC(=O)Nc2c(F)cccc2Cl)cn1 | enzyme activity, inhibitor | 10 µM | remaining activity | 105%
O=C(CSc1nc2nccnc2c(=O)n1CCc1ccccc1)Nc1nccs1 | enzyme activity, inhibitor | 10 µM | inhibition | -3%
O=C(O)c1ccc2c(c1)nc(NCc1ccccc1)c1ncncc12 | enzyme activity, inhibitor, radiometric | 1 µM | remaining activity | 124%
CSc1cccnc1N1CCN(Cc2nc3ccccc3[nH]2)CC1 | cell-free assay, competition with immobilised ligand | 1 µM | remaining binding | 91%
Cn1cnc(Br)c1C1=CN(c2ncnc3[nH]cnc23)CCS1 | enzyme activity, inhibitor, radiometric | 2 µM | inhibition | 100%
O=C(O)c1ccc2c(c1)nc(Nc1cccc(F)c1)c1ncncc12 | enzyme activity, inhibitor, radiometric | 1 µM | remaining activity | 30%
Cn1cncc1C1=CN(c2ncnc3[nH]cnc23)CCS1 | enzyme activity, inhibitor, radiometric | 50 nM | inhibition | 22.7%
Cc1c(C(=O)O)cc(-c2ccc(C3CCNCC3)cc2)c2ccc(-c3ccc(C(F)(F)F)cc3)cc12 | cell-free assay, competition with immobilised ligand | 1 µM | remaining binding | 74%
O=C(O)c1ccc2c(c1)nc(Nc1ccc3ccccc3c1)c1ncncc12 | enzyme activity, inhibitor, radiometric | 1 µM | remaining activity | 41%
O=C1NC(c2ccccn2)Sc2ccccc21 (stereo not drawn) | cell-free assay, competition with immobilised ligand | 1 µM | remaining binding | 100%
COc1cccc(CCNc2nc3cc(C(=O)O)ccc3c3cncnc23)c1 | enzyme activity, inhibitor, radiometric | 1 µM | remaining activity | 112%
O=C(NCCCC1CCCCC1)c1ccc(CNC(=O)c2cnn(-c3ccccc3)c2C(F)(F)F)cc1 | cell-free assay, competition with immobilised ligand | 0.1 µM | remaining binding | 100%
Cc1ccc(NC(=O)c2ccc(C)c(C(F)(F)F)c2)cc1C#Cc1nn(C2CCC(O)CC2)c2ncnc(N)c12 (stereo not drawn) | cell-free assay | 10 µM | remaining signal | 92%
